# In PMC3358452 (Chemical Research in Toxicology, 2012):
# Where two headings read alike, the source gives them in different places.
# How the values were obtained:
# Kinetics of decay = format: physicochemical; conditions: for half-life at 0.0013 M: buffered aqueous solution, pH 7, t1/2 for decay
# How it was run: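 The first check was in D2O with 0.005 M DCl, 0.005 M lactone and 0.005 M acetonitrile as internal standard, at 25 °C. Loss of the C-6 1H-NMR resonances at 4.78 ppm was compared with UV decay at 225 nm. The extended UV runs used 220–235 nm, 5% acetonitrile/H2O, ionic strength 1 M (KCl), 25 °C and 0.0013 M lactone. Buffers were formic, acetic, cacodylic and ethylphosphonic.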
# [1] = Lower limit of KO by monitoring disappearance of the lactone multiplets; format: physicochemical; conditions: D2O, 1 M DClO4, lactone multiplets monitored to equilibrium
# [2] = format: physicochemical
# How it was run: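 Reverse-phase HPLC quantified lactone left after an acidic aqueous solution reached equilibrium at 25 °C. The solution initially held 0.05 M lactone, measured gravimetrically, in 5% by volume acetonitrile. Ionic strength was set with KCl and hydrogen ion concentration varied. Remaining lactone was interpolated from a standard curve; triplicate injections per determination.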
# pKa of = format: physicochemical; conditions: Calculated pKa, 25 °C, buffer 0.05 M, AH/A- = 1.0
# How it was run: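 pH was measured in solutions of the sodium salt of the acid, measured gravimetrically and partially neutralized with HCl. Solutions held 5% by volume acetonitrile, with ionic strength balanced by KCl. […] Mean and SD of duplicates at 25 °C.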
# [3] = fit of log ko vs pH, 25 °C, ionic strength 1 M (KCl), 5% by volume acetonitrile
# [4] = group 2: AFB1 followed by 1 (1.32 g over 12 weeks), mean ± SEM
# [5] = group 3: 1 only (1.32 g over 12 weeks)
molecule,measurement,setting,value
"O=C1COCCO1 [compound 1, 1,4-Dioxan-2-one]",first order rate constant of decay (NMR),"Kinetics of decay; 1H-NMR, D2O, 0.005 M DCl, 25 °C",0.017 ± 0.002 min⁻¹
same,first order rate constant of decay (UV),"Kinetics of decay; UV spectrophotometry, D2O, 0.005 M DCl, 25 °C",0.016 ± 0.001 min⁻¹
same,half-life at 0.0013 M,Kinetics of decay; pH 7,2.12 h
same,half-life at 0.0013 M,"Kinetics of decay; pH = 7.0, 25 °C",~2 h
same,factor by which 1 is more reactive toward hydroxide ion than valerolactone,Kinetics of decay; comparison with literature rate constant,~ 1500
same,"kH+, hydrogen ion catalyzed rate constant for solvolysis",Kinetics of decay; [3],1.1 (± 0.1) M^−1 min^−1
same,"kOH, hydroxide ion catalyzed rate constant",Kinetics of decay; [3],4.1 (± 0.3) × 10^4 M^−1 min^−1
same,"kw, water catalyzed (pH-independent) rate constant",Kinetics of decay; [3],9.9 (± 0.5) × 10^−4 min^−1
same,"KO, lower limit value",[1],> 50
same,"KOA, equilibrium constant between 1 and carboxylic acid anion 3 and the proton (KOA = Ka × KO)","[2]; 25 °C, ionic strength 1M (KCl), 5% by volume acetonitrile",0.034 ± 0.002 M
same,"Ko, equilibrium constant for lactone 1 and its open-chain acid form","[2]; 25 °C, [HCl] 0.05 M, total ionic strength 0.05 M, 5% by volume acetonitrile",71
same,"Ko, equilibrium constant for lactone 1 and its open-chain acid form","[2]; 25 °C, [HCl] 0.10 M, total ionic strength 1.0 M (KCl), 5% by volume acetonitrile",70
same,"Ko, equilibrium constant for lactone 1 and its open-chain acid form","[2]; 25 °C, [HCl] 0.20 M, total ionic strength 1.0 M (KCl), 5% by volume acetonitrile",70
same,"KO, equilibrium constant between 1 and hydrolysis product 2","[2]; acidic aqueous media, 25 °C, ionic strength 1M (KCl), 5% by volume acetonitrile",70 ± 3.5
same,lactone as percent of the total species at equilibrium,[2]; pH = 7,~ 3 ×10^−4%
same,average size of observed GST-P positive foci,"F344 rat liver; group 2 (AFB1 + 1), data not shown",> 200 µm
same,Foci per cubic cm (morphometric),F344 rat liver; [4],1190 ± 230
same,Mean Diameter of foci (morphometric),F344 rat liver; [4],210 ± 32 microns
same,Volume % of liver occupied by GST-P positive foci,F344 rat liver; [4],2.1 ± 0.7%
same,diameter of the single focus observed,F344 rat liver; group 3 (1 only),65 µm
same,Mean Diameter of foci (morphometric),F344 rat liver; [5],65 microns
same,Volume % of liver occupied by GST-P positive foci,F344 rat liver; [5],0.001%
same,Foci per cubic cm (morphometric),"F344 rat liver; group 3: 1 only (1.32 g over 12 weeks), mean ± SEM",6.1 ± 6.1
same,Mean Foci Counted (observed),"F344 rat liver; group 3: 1 only, gavage 3 days/week for 12 weeks (1.32 g total), mean ± SEM",0.1 ± 0.1
"O=C(O)COCCO [compound 2, 2-(2-hydroxyethoxy) acetic acid]",pKa,pKa of; ionic strength 0.05 M,3.43
same,pKa,pKa of; ionic strength 0.25 M (KCl),3.36
same,pKa,pKa of; ionic strength 0.35 M (KCl),3.36
same,pKa,pKa of; ionic strength 0.45 M (KCl),3.36
same,pKa,pKa of; ionic strength 0.55 M (KCl),3.38
"aflatoxin B1 [AFB1, reference compound]",Foci per cubic cm (morphometric),"F344 rat liver; rat, in vivo",1230 ± 410
same,Mean Diameter of foci (morphometric),"F344 rat liver; rat, in vivo",227 ± 35 microns
same,Mean Foci Counted (observed),"F344 rat liver; rat, in vivo",44 ± 8
same,Volume % of liver occupied by GST-P positive foci,"F344 rat liver; rat, in vivo",3.1 ± 1.0%
same,average size of observed GST-P positive foci,"F344 rat liver; rat, in vivo",> 200 µm
